Data: ChEMBL document CHEMBL3091449, “Synthesis and antimicrobial profile of N-substituted imidazolium oximes and their monoquaternary salts against multidrug resistant bacteria” (2013)
Values after ≈ are worked out from the molar mass of the structure shown.

How the values were obtained:
Type in all cases: functional
[1] = system: Aeromonas caviae; test: Antibacterial activity against […] expressing Aeromonas caviae isolate 258 after 18 to 24 hrs by two-fold broth microdilution assay
How it was run: (§1)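 CLSI two-fold broth microdilution was used. Compounds were dissolved in DMSO, brought to 10 mg/mL in medium, then serially diluted in Mueller Hinton broth over 400–0.09 µg/mL. Overnight MHB cultures were diluted to 10^6 CFU/mL, and 10 µL was added per well. Plates were incubated 18–24 h at 37 °C, then 0.2 mg/mL INT was added for 30 min at 37 °C. MIC was the lowest concentration with no visible growth or pink colour, triplicate.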

[2] = system: Clostridium perfringens; test: Antibacterial activity against Clostridium perfringens FNSST 4999 after 18 to 24 hrs by two-fold broth microdilution assay
How it was run: (§2)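 CLSI two-fold broth microdilution. Compounds dissolved in DMSO, 10 mg/mL stock, serially diluted to 400–0.09 µg/mL in Mueller Hinton broth. Wells inoculated with 10^6 CFU/mL bacteria and incubated 18–24 h at 37 °C. 0.2 mg/mL INT added for 30 min. MIC taken as the lowest concentration with no visible growth or pink colour. Triplicate.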

[3] = system: Aeromonas hydrophila; test: Antibacterial activity against Aeromonas hydrophila FNSST 014 after 18 to 24 hrs by two-fold broth microdilution assay; how it was run: as §1
[4] = system: Escherichia coli; test: Antibacterial activity against […] expressing Escherichia coli isolate 4024 after 18 to 24 hrs by two-fold broth microdilution assay; how it was run: as §2
[5] = system: Enterococcus faecalis; test: Antibacterial activity against Enterococcus faecalis ATCC 29212 assessed as diameter of zone of inhibition at 30 ug/disc after 24 hrs by disc diffusion method; details: ATCC 29212, 24 h, read-out: DIZ
How it was run: (§3)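 Ampicillin 30 µg discs were the positive control on Mueller Hinton agar. The agar was spread with 100 µL of a 10^6 cfu/mL overnight TSB culture grown at 37 °C. Plates were incubated 24 h at 37 °C, and zone diameter was read including the 6 mm disc, in triplicate, mean ± SE.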

[6] = system: Klebsiella pneumoniae; test: Antibacterial activity against TEM-1/SHV-12 expressing Klebsiella pneumoniae isolate 303 after 18 to 24 hrs by two-fold broth microdilution assay; how it was run: as §1
[7] = system: Enterobacter cloacae; test: Antibacterial activity against CTX-15 expressing Enterobacter cloacae isolate 51 after 18 to 24 hrs by two-fold broth microdilution assay
[8] = system: Aeromonas hydrophila; test: Antibacterial activity against TEM-1/SHV-12 expressing Aeromonas hydrophila isolate 268 after 18 to 24 hrs by two-fold broth microdilution assay; how it was run: as §1
[9] = system: Pseudomonas aeruginosa; test: Antibacterial activity against Pseudomonas aeruginosa FNSST 982 after 18 to 24 hrs by two-fold broth microdilution assay; how it was run: as §1
[10] = system: Klebsiella pneumoniae; test: Antibacterial activity against Klebsiella pneumoniae FNSST 011 after 18 to 24 hrs by two-fold broth microdilution assay; how it was run: as §1
[11] = system: Escherichia coli; test: Antibacterial activity against TEM-1/SHV-12 expressing Escherichia coli isolate 237 after 18 to 24 hrs by two-fold broth microdilution assay; how it was run: as §2
[12] = system: Enterobacter cloacae; test: Antibacterial activity against TEM-1/SHV-12 expressing Enterobacter cloacae isolate 306 after 18 to 24 hrs by two-fold broth microdilution assay
[13] = system: Pseudomonas aeruginosa; test: Antibacterial activity against Pseudomonas aeruginosa FNSST 982 assessed as diameter of zone of inhibition at 30 ug/disc after 24 hrs by disc diffusion method; details: FNSST 982, 24 h, read-out: DIZ; how it was run: as §3
[14] = system: Enterobacter cloacae; test: Antibacterial activity against TEM-1/CTX-M-15 expressing Enterobacter cloacae isolate 62 after 18 to 24 hrs by two-fold broth microdilution assay
[15] = system: Klebsiella pneumoniae; test: Antibacterial activity against Klebsiella pneumoniae FNSST 011 assessed as diameter of zone of inhibition at 30 ug/disc after 24 hrs by disc diffusion method; details: FNSST 011, 24 h, read-out: DIZ; how it was run: as §3
[16] = system: Aeromonas caviae; test: Antibacterial activity against TEM-1/CTX-M-15 expressing Aeromonas caviae isolate 260 after 18 to 24 hrs by two-fold broth microdilution assay; how it was run: as §1
[17] = system: Bacillus cereus; test: Antibacterial activity against Bacillus cereus ATCC 11778 assessed as diameter of zone of inhibition at 30 ug/disc after 24 hrs by disc diffusion method; details: ATCC 11778, 24 h, read-out: DIZ; how it was run: as §3
[18] = system: Acinetobacter baumannii; test: Antibacterial activity against SIM-1 expressing Acinetobacter baumannii isolate 170 after 18 to 24 hrs by two-fold broth microdilution assay; how it was run: as §2
[19] = system: Pseudomonas aeruginosa; test: Antibacterial activity against GIM-1 expressing Pseudomonas aeruginosa isolate 197 after 18 to 24 hrs by two-fold broth microdilution assay; how it was run: as §1
[20] = system: Bacillus cereus; test: Antibacterial activity against Bacillus cereus ATCC 11778 after 18 to 24 hrs by two-fold broth microdilution assay; how it was run: as §1
[21] = system: Clostridium perfringens; test: Antibacterial activity against Clostridium perfringens FNSST 4999 assessed as diameter of zone of inhibition at 30 ug/disc after 24 hrs by disc diffusion method; details: FNSST 4999, 24 h, read-out: DIZ
How it was run: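 Ampicillin 30 µg disc run as positive control in CLSI disc diffusion. 100 µL of 10^6 cfu/mL bacteria spread on Mueller Hinton agar, incubated 24 h at 37 °C. Zone diameter measured in mm including the disc, triplicate, mean ± SE.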

[22] = system: Enterococcus faecalis; test: Antibacterial activity against Enterococcus faecalis ATCC 29212 after 18 to 24 hrs by two-fold broth microdilution assay; how it was run: as §1
[23] = system: Kluyvera intermedia; test: Antibacterial activity against TEM-1/SHV-12/[…] expressing Enterobacter intermedius isolate 243 after 18 to 24 hrs by two-fold broth microdilution assay; how it was run: as §1
[24] = system: Staphylococcus aureus; test: Antibacterial activity against Staphylococcus aureus ATCC 25923 after 18 to 24 hrs by two-fold broth microdilution assay; how it was run: as §1
[25] = system: Escherichia coli; test: Antibacterial activity against Escherichia coli FNSST 982 after 18 to 24 hrs by two-fold broth microdilution assay; how it was run: as §1
[26] = system: Escherichia coli; test: Antibacterial activity against […] expressing Escherichia coli isolate 235 after 18 to 24 hrs by two-fold broth microdilution assay; how it was run: as §2
[27] = system: Staphylococcus aureus; test: Antibacterial activity against Staphylococcus aureus ATCC 25923 assessed as diameter of zone of inhibition at 30 ug/disc after 24 hrs by disc diffusion method; details: ATCC 25923, 24 h, read-out: DIZ; how it was run: as §3
[28] = system: Aeromonas hydrophila; test: Antibacterial activity against Aeromonas hydrophila FNSST 014 assessed as diameter of zone of inhibition at 30 ug/disc after 24 hrs by disc diffusion method; details: FNSST 014, 24 h, read-out: DIZ; how it was run: as §3
[29] = system: Escherichia coli; test: Antibacterial activity against Escherichia coli FNSST 982 assessed as diameter of zone of inhibition at 30 ug/disc after 24 hrs by disc diffusion method; details: FNSST 982, 24 h, read-out: DIZ; how it was run: as §3
[30] = system: Stenotrophomonas maltophilia; test: Antibacterial activity against […] expressing Stenotrophomonas maltophilia isolate 125 after 18 to 24 hrs by two-fold broth microdilution assay; how it was run: as §1

`CO/N=C(\C(=O)N[C@@H]1C(=O)N2C(C(=O)O)=C(COC(C)=O)CS[C@H]12)c1csc(N)n1` [CEFOTAXIME] showed an MIC [1] of 258 µg/mL (≈ 566 µM), an MIC [2] of 0.1 µg/mL (≈ 0.22 µM) and an MIC [3] of 8 µg/mL (≈ 17.6 µM). It also gave an MIC [4] of 256 µg/mL (≈ 562 µM), a zone of inhibition at 30 µg/disc [5] of 23.5 mm and an MIC [6] of 64 µg/mL (≈ 141 µM). For the same compound, the MIC [7] was 32 µg/mL (≈ 70.3 µM), the MIC [8] was 256 µg/mL (≈ 562 µM) and the MIC [9] was 16 µg/mL (≈ 35.1 µM). The MIC [10] was 0.5 µg/mL (≈ 1.1 µM), the MIC [11] was greater than 256 µg/mL and the MIC [12] was greater than 128 µg/mL. It also gave a zone of inhibition at 30 µg/disc [13] of 10.4 mm, an MIC [14] greater than 256 µg/mL and a zone of inhibition at 30 µg/disc [15] of 21.4 mm. The MIC [16] was 256 µg/mL (≈ 562 µM), the zone of inhibition at 30 µg/disc [17] was 26.8 mm and the MIC [18] was greater than 256 µg/mL. For the same compound, the MIC [19] was 256 µg/mL (≈ 562 µM), the MIC [20] was 0.25 µg/mL (≈ 0.549 µM) and the zone of inhibition at 30 µg/disc [21] was 28.5 mm. The MIC [22] was 0.5 µg/mL (≈ 1.1 µM), the MIC [23] was 8 µg/mL (≈ 17.6 µM) and the MIC [24] was 0.5 µg/mL (≈ 1.1 µM). For the same compound, the MIC [25] was 0.5 µg/mL (≈ 1.1 µM), the MIC [26] was greater than 256 µg/mL and the zone of inhibition at 30 µg/disc [27] was 21.7 mm. The zone of inhibition at 30 µg/disc [28] was 14.7 mm, the zone of inhibition at 30 µg/disc [29] was 22.8 mm and the MIC [30] was 32 µg/mL (≈ 70.3 µM).
